Test results as given in ChEMBL document CHEMBL1142774, “Substituted tetraazaacenaphthylenes as potent CRF1 receptor antagonists for the treatment of depression and anxiety” (Bioorg Med Chem Lett, 2005).

Key:
[1] = Displacement of [125I]o-CRF from recombinant human CRF receptors expressed in Chinese Hamster Ovary (CHO) cell membranes
[2] = Oral bioavailability in rat at 1 hr (dose 0.5 mg/kg i.v.); assay type: ADME, organism-based; conditions: in vivo, 1 mg/kg
Procedure, shortened: (§1)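 The pharmacokinetic study used Hans–Wistar rats. Each compound was given by the oral route at 1 mg/kg and by the intravenous route at 0.5 mg/kg. Plasma clearance and oral bioavailability were derived from these two administrations.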

[3] = Brain/Plasma ratio level at 1 hr after a intravenous dose 0.5 mg/kg in rats; assay type: ADME, organism-based; set-up: dose 0.5 mg/kg, route intravenous; conditions: rat, read-out: Penetration
Procedure, shortened: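 Hans–Wistar rats were given a single 0.5 mg/kg intravenous dose. Brain and plasma levels were measured at 1 h post-dose, and the brain/plasma ratio was taken from these levels.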

[4] = Plasma clearance at 1 hr after a intravenous dose 0.5 mg/kg in rats; assay type: ADME, organism-based; set-up: dose 0.5 mg/kg, route intravenous; conditions: rat; procedure, shortened: as §1

| Log IC50 [1] | bioavailability [2] [%] | Kp at 1 h [3] | clearance [4] [mL/min/kg] | Compound |
| --- | --- | --- | --- | --- |
| -7.16 | – | – | – | CCC(CC)N1CC2CCN(c3ccc(Cl)cc3Cl)c3nc(C)nc1c32 (stereo unspecified) |
| -7.52 | 31 | 1.8 | 31 | CCCC(CCC)N1CCC2CN(c3ccc(Cl)cc3Cl)c3nc(C)nc1c32 (stereo unspecified) |
| -6.74 | – | – | – | CCC(CC)N1CCC2CN(c3ccc(Cl)cc3Cl)c3nc(C)nc1c32 (stereo unspecified) |
| -5.9 | – | – | – | COCC(COC)N1CC2CCN(c3ccc(Cl)cc3Cl)c3nc(C)nc1c32 (stereo unspecified) |
| -7.65 | 14 | 2 | 32 | CCCC(CCC)N1CC2CCN(c3ccc(Cl)cc3Cl)c3nc(C)nc1c32 (stereo in doubt; 2ac) |
| -7.96 | – | – | – | CCCC(CCC)N1CC2CCN(c3ccc(Cl)cc3Cl)c3nc(C)nc1c32 (stereo in doubt; 2ae) |
| -7.89 | – | – | – | CCCC(CCC)N1CC2CCN(c3ccc(Cl)cc3Cl)c3nc(C)nc1c32 (stereo in doubt; 2af) |
| -7.84 | – | – | – | CCCC(CCC)N1CC2CCN(c3ccc(C(F)(F)F)cc3C(F)(F)F)c3nc(C)nc1c32 (stereo in doubt; 2ah) |

Continued, compound first:

| Compound | Log IC50 [1] | bioavailability [2] [%] | Kp at 1 h [3] | clearance [4] [mL/min/kg] |
| --- | --- | --- | --- | --- |
| Cc1nc2c3c(n1)N(c1ccc(Cl)cc1Cl)CC3CCN2CC1CC1 (stereo unspecified) | -5.35 | – | – | – |
| CCCC(CCC)n1cc2c3c(nc(C)nc31)N(c1ccc(C(F)(F)F)cc1C(F)(F)F)CC2 | -7.85 | 33 | 1.3 | 10 |
| CCC(CC)n1cc2c3c(nc(C)nc31)N(c1ccc(C#N)cc1Cl)CC2 | -7.21 | – | – | – |
| CCC(CC)n1cc2c3c(nc(C)nc31)N(c1ccc(C(F)(F)F)cc1C(F)(F)F)CC2 | -7.58 | – | – | – |
| CCCC(CCC)n1cc2c3c(nc(C)nc31)N(c1ccc(C#N)cc1C)CC2 | -7.35 | – | – | – |
| CCC(CC)n1cc2c3c(nc(C)nc31)N(c1ccc(C#N)cc1C)CC2 | -7.57 | – | – | – |
| CCCC(CCC)N1CCC2CN(c3ccc(C(F)(F)F)cc3C(F)(F)F)c3nc(C)nc1c32 (stereo unspecified) | -7.39 | – | – | – |
| COCC(COC)Nc1nc(C)nc2c(-c3ccc(Cl)cc3Cl)c(C)nn12 | -7.42 | – | – | – |
| CCCC(CCC)N1CC2CCN(c3ccc(C(F)(F)F)cc3C(F)(F)F)c3nc(C)nc1c32 (stereo in doubt; 2ad) | -7.44 | 36 | 1.1 | 15 |
| CCCC(CCC)N1CC2CCN(c3ccc(C(F)(F)F)cc3C(F)(F)F)c3nc(C)nc1c32 (stereo in doubt; 2ag) | -7.55 | – | – | – |
| CCCCN(CC)c1nc(C)nc2c1c(C)cn2-c1c(C)cc(C)cc1C [CP-154526] | -7.76 | – | – | – |
